The source of these data is ChEMBL document CHEMBL3046072, “Plant P5C reductase as a new target for aminomethylenebisphosphonates” (J Agric Food Chem, 2007).

This assay addresses T1, Pyrroline-5-carboxylate reductase (Arabidopsis thaliana, UniProt P54904).
T1 sequence (P54904 whole entry): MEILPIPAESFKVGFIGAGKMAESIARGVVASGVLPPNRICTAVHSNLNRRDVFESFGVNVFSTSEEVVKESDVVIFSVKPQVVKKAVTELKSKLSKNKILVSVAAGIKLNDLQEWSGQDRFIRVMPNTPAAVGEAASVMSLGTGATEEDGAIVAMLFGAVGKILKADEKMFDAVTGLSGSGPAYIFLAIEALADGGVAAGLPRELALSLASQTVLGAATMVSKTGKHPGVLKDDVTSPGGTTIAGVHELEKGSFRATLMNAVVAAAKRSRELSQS
Kind of assay: Inhibition of Arabidopsis thaliana P5C reductase catalytic activity. To be noted: read-out: I50. The method, boiled down: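 P5C reductase partially purified from A. thaliana Columbia suspension-cultured cells by ammonium sulfate cut and two DEAE-Sephacel steps. Assay at 35 °C: 100 mM Tris-HCl pH 8.0, 0.1 mM MgCl2, 2 mM DL-P5C, 0.25 mM NADH. Read as NADH oxidation at 340 nm, or as P5C loss by ninhydrin at 535 nm. Inhibitor neutralised to pH 7.4, tested over 0.010–5 mM. I50 from regression of % control activity versus log concentration.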

For the molecule `O=P(O)(O)C(Nc1cc(Cl)cc(Cl)c1)P(=O)(O)O` [(3,5-DICHLOROPHENYLAMINO)METHYLENEDIPHOSPHONIC ACID], the IC50 turned out to be 77 µM.
